From ChEMBL document CHEMBL4359831, “Chemoproteomics of an Indole-Based Quinone Epoxide Identifies Druggable Vulnerabilities in Vancomycin-Resistant Staphylococcus aureus” (J Med Chem, 2019) come the findings set out here.

Values after ≈ are worked out from the molar mass of the structure shown. Active and inactive are the calls of the source. The rule behind the calls is not given here.

Data set [1] relates to Staphylococcus aureus. In words: Antibacterial activity against Staphylococcus aureus ATCC 29213 after 16 to 18 hrs by CLSI M07-A10 protocol based dilution method. It counts as functional. In outline:
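MIC against ATCC 29213 determined by a previously described protocol; values in μg/mL.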

Data set [2] in a line: L-cysteine reactivity in pH 7.4 phosphate buffer assessed as compound remaining at 100 uM incubated for 1 hr by HPLC analysis.
Data set [3] concerns Staphylococcus aureus. The data set can be described thus: Bactericidal activity against Staphylococcus aureus ATCC 29213 at 1 to 10 times MIC preincubated up to 24 hrs under shaking condition followed by bacterial plating on Tryptic Soy agar and measured after 18 to 20 hrs by time kill assay. It counts as functional, organism-based.
Data set [4] is described as follows: Selectivity index, ratio of CC50 for African green monkey Vero cells to MIC90 for Staphylococcus aureus ATCC 29213. The format is toxicity. The conditions noted are these: read-out: Selectivity Index.
A short description of data set [5]: L-cysteine reactivity in pH 7.4 phosphate buffer at 100 uM preincubated for 1 hr followed by mono-bromobimane addition and measured after 30 mins by fluorescence based competition assay.
Data set [6] concerns Staphylococcus aureus. The data set can be described thus: Binding affinity to soluble protein in Staphylococcus aureus ATCC 29213 cell lysates after 1 hr by Rhodamine azide fluorescence dependent gel-based ABPP assay. The conditions noted are these: Lysate. It counts as functional. In short, it runs like this: (§1)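 S. aureus soluble or fractionated membrane lysates were incubated 1 h with alkyne probe (0.01–100 μM), then Cu-catalysed click with rhodamine-azide. Proteomes were resolved by SDS-PAGE and visualised by in-gel fluorescence (gel-based ABPP).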

Data set [7] relates to Staphylococcus aureus. In words: Binding affinity to membrane protein in Staphylococcus aureus ATCC 29213 cell lysates after 1 hr by Rhodamine azide fluorescence dependent gel-based ABPP assay. The format is functional. The conditions noted are these: Lysate. In outline: as §1
The subject of data set [8] is Staphylococcus aureus. In words: Cysteine reactivity in iodoacetamide treated Staphylococcus aureus ATCC 29213 cell lysates at 10 uM incubated for 1 hr by Rhodamine azide fluorescence dependent gel-based competitive ABPP assay. The format is subcellular. The conditions noted are these: Cell lysate. In short, it runs like this: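 Fractionated S. aureus soluble and membrane lysates were pretreated with excess iodoacetamide (10 mM), then chased with probe (10 μM). Read-out was rhodamine-azide click and SDS-PAGE in-gel fluorescence.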

Data set [9] concerns Staphylococcus aureus. The data set can be described thus: Binding affinity to soluble protein in Staphylococcus aureus ATCC 29213 cells after 1 hr by Rhodamine azide fluorescence dependent gel-based ABPP assay. The format is functional, organism-based. In outline: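 Live S. aureus cultures were treated with probe (10 μM, 1 h), then lysed and fractionated into soluble and membrane proteomes. Labelling was assessed by rhodamine-azide click and SDS-PAGE fluorescence.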

In data set [10] the test system is Escherichia coli. In words: Binding affinity to soluble protein in Escherichia coli ATCC 25922 cell lysates after 1 hr by Rhodamine azide fluorescence dependent gel-based ABPP assay. It counts as functional. The conditions noted are these: Lysate.
Data set [11] deals with Escherichia coli. In words: Binding affinity to membrane protein in Escherichia coli ATCC 25922 cell lysates after 1 hr by Rhodamine azide fluorescence dependent gel-based ABPP assay. The format is functional. The conditions noted are these: Lysate.
Data set [12] relates to Staphylococcus aureus. The data set can be described thus: Binding affinity to Staphylococcus aureus ATCC 29213 C-terminal His6-tagged MarR_12840 (Cys61 residue) expressed in Escherichia coli BL21(DE3) cells up to 100 uM incubated for 1 hr by Rhodamine azide fluorescence dependent gel-based ABPP assay. In outline: (§2)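 Recombinant His-tagged MarR proteins were purified from E. coli by Ni-NTA, as wild type and as Cys→Ala variants (C61A MarR_12840; C12A MarR_05815). Proteins were labelled with probe at 0–100 μM for 1 h, then click with rhodamine-azide and SDS-PAGE fluorescence read-out.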

Data set [13] deals with Staphylococcus aureus. The data set can be described thus: Binding affinity to Staphylococcus aureus ATCC 29213 C-terminal His6-tagged MarR_05815 (Cys12 residue) expressed in Escherichia coli BL21(DE3) cells up to 100 uM incubated for 1 hr by Rhodamine azide fluorescence dependent gel-based ABPP assay. In short, it runs like this: as §2
The test system of data set [14] is Staphylococcus aureus. The data set can be described thus: Binding affinity to Staphylococcus aureus ATCC 29213 C-terminal His6-tagged MarR_12840 C61A mutant expressed in Escherichia coli BL21(DE3) cells up to 100 uM incubated for 1 hr by Rhodamine azide fluorescence dependent gel-based ABPP assay. In outline: (§3)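 Recombinant His-tagged protein purified from E. coli by Ni-NTA affinity chromatography; wild-type and Cys-to-Ala variant treated with increasing alkyne quinone-epoxide probe (0–100 μM) for 1 h. Then Cu-catalysed click reaction with rhodamine-azide, SDS-PAGE resolution, and in-gel fluorescence visualisation of probe labelling.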

For data set [15], the system named is Staphylococcus aureus. The data set can be described thus: Binding affinity to Staphylococcus aureus ATCC 29213 C-terminal His6-tagged MarR_05815 C12A mutant expressed in Escherichia coli BL21(DE3) cells up to 100 uM incubated for 1 hr by Rhodamine azide fluorescence dependent gel-based ABPP assay. In outline: as §3
Data set [16] has as its system Escherichia coli. In words: Binding affinity to soluble protein in Escherichia coli ATCC 25922 cells after 1 hr by Rhodamine azide fluorescence dependent gel-based ABPP assay. The format is functional, organism-based.
The subject of data set [17] is Escherichia coli. The data set can be described thus: Binding affinity to membrane protein in Escherichia coli ATCC 25922 cells after 1 hr by Rhodamine azide fluorescence dependent gel-based ABPP assay. The format is functional, organism-based.
Data set [18] has as its system Staphylococcus aureus. The data set can be described thus: Antibacterial activity against vancomycin-resistant Staphylococcus aureus SA-HIP-14300 after 16 to 18 hrs by CLSI M07-A10 protocol based dilution method. The format is functional.
For data set [19], the system named is Staphylococcus aureus. The data set can be described thus: Antibacterial activity against vancomycin-resistant Staphylococcus aureus SA-HIP-11983 after 16 to 18 hrs by CLSI M07-A10 protocol based dilution method. The format is functional.
Data set [20] has as its system Staphylococcus aureus. The data set can be described thus: Antibacterial activity against vancomycin-resistant Staphylococcus aureus AIS100050 after 16 to 18 hrs by CLSI M07-A10 protocol based dilution method. It counts as functional.
For data set [21], the system named is Staphylococcus aureus. The data set can be described thus: Antibacterial activity against vancomycin-resistant Staphylococcus aureus SA-HIP-15178 after 16 to 18 hrs by CLSI M07-A10 protocol based dilution method. The format is functional.
In data set [22] the test system is Staphylococcus aureus. In words: Antibacterial activity against vancomycin-resistant Staphylococcus aureus SA-71080 after 16 to 18 hrs by CLSI M07-A10 protocol based dilution method. The format is functional.
Data set [23] deals with Staphylococcus aureus. In words: Antibacterial activity against vancomycin-resistant Staphylococcus aureus HIP11714 after 16 to 18 hrs by CLSI M07-A10 protocol based dilution method. It counts as functional.
Data set [24] deals with Staphylococcus aureus. The data set can be described thus: Antibacterial activity against vancomycin-resistant Staphylococcus aureus HIP14300 after 16 to 18 hrs by CLSI M07-A10 protocol based dilution method. The format is functional.
Data set [25] has as its system Staphylococcus aureus. In words: Antibacterial activity against vancomycin-resistant Staphylococcus aureus 1002434 after 16 to 18 hrs by CLSI M07-A10 protocol based dilution method. It counts as functional.
Data set [26] relates to Staphylococcus aureus. In words: Bactericidal activity against vancomycin-resistant Staphylococcus aureus HIP11714 at 10 times MIC measured up to 24 hrs by time kill assay. It counts as functional, organism-based.
The nature of data set [27]: L-cysteine reactivity in pH 7.4 phosphate buffer assessed as pseudo first order rate constant at 100 uM measured at 10 mins time interval up to 60 mins by HPLC analysis.

In the case of `Cc1cc2c3ccccc3n(C(C)C)c2c2c1C(=O)C1OC1C2=O` (centres undefined), in the data set on Staphylococcus aureus [1], the MIC turned out to be 4 µg/mL (≈ 12.5 µM). In addition, the Activity in data set [2] was determined as 84%.

`CC(C)n1c2ccccc2c2ccc3c(c21)C(=O)C1(c2ccccc2)OC1C3=O` (centres undefined) returned an MIC in the data set on Staphylococcus aureus [1] of 0.0625 µg/mL (≈ 0.164 µM). In the data set with Staphylococcus aureus [3], the outcome was Active. The selectivity ratio in data set [4] is greater than 200.

In the data set with Staphylococcus aureus [1], `Cn1c2ccccc2c2ccc3c(c21)C(=O)C1OC1C3=O` (centres undefined) had an MIC of 4 µg/mL (≈ 14.4 µM). Also, the Activity in data set [2] came out at 27%.

As for `C#CCCCn1c2ccccc2c2ccc3c(c21)C(=O)C1OC1C3=O` (centres undefined), the MIC against Staphylococcus aureus [1] turned out to be 1 µg/mL (≈ 3.04 µM). Also, the result (in data set [5]; in the data set with Staphylococcus aureus [7]; in the data set on Staphylococcus aureus [9]; with Escherichia coli [10]; in the data set with Escherichia coli [11]) was Active. Further, the Activity entry with Staphylococcus aureus [6], with Staphylococcus aureus [12] and in the data set on Staphylococcus aureus [13] was “Dose-dependent effect” in each case. Further, the outcome with Staphylococcus aureus [8], in the data set on Staphylococcus aureus [14], in the data set with Staphylococcus aureus [15], with Escherichia coli [16] and with Escherichia coli [17] was inactive.

Consider `CCc1cc2c3ccccc3n(C(C)C)c2c2c1C(=O)C1OC1C2=O` (centres undefined), for which it took 64 µg/mL (≈ 192 µM) to inhibit growth against Staphylococcus aureus [1] (MIC). Besides, in data set [2], the Activity turned out to be 88%.

`CC(C)n1c2ccccc2c2ccc3c(c21)C(=O)C1OC1(c1ccc(Br)cc1)C3=O` (centres undefined) showed a minimum inhibitory concentration (MIC) against Staphylococcus aureus [1] greater than 64 µg/mL.

`C#CCCCn1c2ccccc2c2ccc3c(c21)C(=O)C1OC1(c1ccccc1)C3=O` (centres undefined) registered an MIC in the data set on Staphylococcus aureus [1] greater than 64 µg/mL. Further, the result (in data set [5]; in the data set on Staphylococcus aureus [7]; in the data set with Staphylococcus aureus [9]) was Active. The result in the data set with Staphylococcus aureus [6] was inactive.

As for `CCn1c2ccccc2c2cc(C)c3c(c21)C(=O)C1OC1C3=O` (centres undefined), it took 2 µg/mL (≈ 6.55 µM) to inhibit growth with Staphylococcus aureus [1] (MIC). For the same compound, the Activity in [2] was found to be 93%.

Turning to `CCn1c2ccccc2c2ccc3c(c21)C(=O)C1OC1C3=O` (centres undefined), the MIC in the data set with Staphylococcus aureus [1] came out at 2 µg/mL (≈ 6.87 µM). The Activity in data set [2] stood at 33%.

As to `CN[C@H](CC(C)C)C(=O)N[C@H]1C(=O)N[C@@H](CC(N)=O)C(=O)N[C@H]2C(=O)N[C@H]3C(=O)N[C@H](C(=O)N[C@H](C(=O)O)c4cc(O)cc(O)c4-c4cc3ccc4O)[C@H](O)c3ccc(c(Cl)c3)Oc3cc2cc(c3O[C@@H]2O[C@H](CO)[C@@H](O)[C@H](O)[C@H]2O[C@H]2C[C@](C)(N)[C@H](O)[C@H](C)O2)Oc2ccc(cc2Cl)[C@H]1O` [VANCOMYCIN], the MIC against Staphylococcus aureus [18] was greater than 64 µg/mL; against Staphylococcus aureus [19], 32 to 64 µg/mL (≈ 22.1 to 44.2 µM); in the data set with Staphylococcus aureus [20], 32 to 64 µg/mL (≈ 22.1 to 44.2 µM); in the data set on Staphylococcus aureus [21], 32 to 64 µg/mL (≈ 22.1 to 44.2 µM); against Staphylococcus aureus [22], 32 to 64 µg/mL (≈ 22.1 to 44.2 µM); with Staphylococcus aureus [23], greater than 64 µg/mL. For the same compound, the MIC with Staphylococcus aureus [24] and against Staphylococcus aureus [25] was greater than 64 µg/mL throughout.

Compound `COc1ccc(C23OC2C(=O)c2c(ccc4c5ccccc5n(C(C)C)c24)C3=O)cc1` (centres undefined) had an MIC with Staphylococcus aureus [1] greater than 64 µg/mL.

Consider `CCCCCCCCCC(=O)N[C@@H](Cc1c[nH]c2ccccc12)C(=O)N[C@@H](CC(N)=O)C(=O)N[C@@H](CC(=O)O)C(=O)N[C@@H]1C(=O)NCC(=O)N[C@@H](CCCN)C(=O)N[C@H](CC(=O)O)C(=O)N[C@H](C)C(=O)N[C@@H](CC(=O)O)C(=O)NCC(=O)N[C@H](CO)C(=O)N[C@@H]([C@@H](C)CC(=O)O)C(=O)N[C@@H](CC(=O)c2ccccc2N)C(=O)O[C@@H]1C`, for which the outcome with Staphylococcus aureus [26] was Active.

`Cc1cc2c([nH]c3ccccc32)c2c1C(=O)C1OC1C2=O` (centres undefined) displayed an MIC in the data set on Staphylococcus aureus [1] greater than 16 µg/mL. Also, in data set [2], the Activity amounted to 86%.

Regarding `O=C1c2ccc3c4ccccc4n(-c4ccccc4)c3c2C(=O)C2OC12` (centres undefined), the MIC against Staphylococcus aureus [1] was 2 µg/mL (≈ 5.89 µM). For the same compound, the Activity in [2] turned out to be 57%.

`COc1ccc(C23OC2C(=O)c2ccc4c5ccccc5n(C(C)C)c4c2C3=O)cc1` (centres undefined): in the data set with Staphylococcus aureus [1], the MIC turned out to be 0.5 µg/mL (≈ 1.22 µM).

In the data set on Staphylococcus aureus [1], `CC(C)n1c2ccccc2c2ccc3c(c21)C(=O)C1OC1(c1ccccc1)C3=O` (centres undefined) yielded an MIC greater than 64 µg/mL. In data set [27], the K stood at 0.78 ×10⁻² /min. Further, the result in [5] was Active.

Consider `CC(C)n1c2ccccc2c2ccc3c(c21)C(=O)C1(c2ccc(Br)cc2)OC1C3=O` (centres undefined), for which, in the data set on Staphylococcus aureus [1], the MIC was determined as 1 µg/mL (≈ 2.17 µM).

Turning to `O=C1c2ccc3c([nH]c4ccccc43)c2C(=O)C2OC12` (centres undefined), in the data set on Staphylococcus aureus [1], inhibition of growth (MIC) required 4 µg/mL (≈ 15.2 µM). Besides, the Activity in [2] was 33%.
